Source: PubChem BioAssay (Johns Hopkins Ion Channel Center)
MrgX1 PAM = positive allosteric modulators of MrgX1, primary screen, HEK293 cells, Fluo-4 calcium flux | FDSS; active compounds read high | B-score at 10 µM | hit rate 0.63% among 310,000 | AID 588675, 2011;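 active means plate-corrected calcium response at least 3 library SD above typical, normal starting fluorescence, not activating the receptor alone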;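 further: compound read alongside a low EC10 to EC30 dose of BAM8-22 agonist; peak minus trough fluorescence over baseline measured at the second addition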
RGS4 inh = RGS4 inhibitors, primary screen, cell-based, HEK293 M3R inducible RGS4, calcium flux; Regulator of G-protein signaling 4 (Homo sapiens), P49798; Fluo-4 calcium flux; active compounds read high; triggered by carbachol at its EC20; B-score at 10 µM; hit rate 0.45% among 310,000; AID 463165, 2010;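 active means B-score, a plate-corrected calcium signal, over three deviations above library mean, with baseline fluorescence within five deviations of library mean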;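 further: RGS4 expression induced by doxycycline in cells with stable M3 receptor; B-score is computed from the integrated fluorescence ratio over baseline after carbachol; higher B-score means a larger calcium signal and so more RGS4 inhibition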
Target sequence (P49798 whole entry, looked up): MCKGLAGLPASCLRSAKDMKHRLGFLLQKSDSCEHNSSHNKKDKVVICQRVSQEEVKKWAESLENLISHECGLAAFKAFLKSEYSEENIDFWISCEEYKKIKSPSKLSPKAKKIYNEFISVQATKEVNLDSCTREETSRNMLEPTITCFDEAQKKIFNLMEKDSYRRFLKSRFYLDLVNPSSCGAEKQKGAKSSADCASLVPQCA
MrgX1 agonist = agonists of human MrgX1 receptor, primary screen, HEK293 cells, Fluo-4 calcium flux. Fluo-4 calcium fluorescence, agonist mode; active compounds read high. AID 588627, 2011. hit rate 0.44% among 310,000. B-score at 10 µM;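 active means calcium response B-score plate-corrected fluorescence ratio at least 3 library SD, with starting fluorescence B-score inside 5 SD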
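Test system: HEK293 cells stably expressing human MrgX1 receptor; amount: 15,000 cells per well; doses: compound delivered in addition one of three; times: overnight plating before 1 h dye loading; detection: Fluo-4 NW calcium-flux fluorescence, kinetic read; read-out basis: B-scored fluorescence response ratio; controls: positive and negative controls per plate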
RGS4 pot = RGS4 potentiators or activators, primary screen, cell-based, HEK293 M3R inducible RGS4, calcium flux | carbachol calcium flux Fluo4; active compounds read low | B-score at 10 µM | hit rate 0.92% among 310,000;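 active means B-score of the integrated calcium signal more than 4 SD below the library mean, with starting fluorescence not abnormally high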;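 further: negative B-score means reduced calcium response which marks RGS4 activation or potentiation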
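test system = HEK293 cells with stable M3R and inducible RGS4 | schedule = recording 10 s baseline at 1 Hz, 100 s post-agonist | technique = Fluo4-AM (2 µM) calcium-flux fluorescence, kinetic read | measure = Agonist-evoked peak-minus-minimum fluorescence over baseline, integrated ratio, B score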
MrgX1 antag = antagonists of human MrgX1 receptor, primary screen, HEK293 cells, Fluo-4 calcium flux; Mas-related G-protein coupled receptor member X1 (Homo sapiens), Q96LB2; BAM8-22 antagonism; active compounds read low; B-score at 10 µM; hit rate 1.3% among 310,000;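 active means calcium-response B-score plate-corrected more than 3 library SD below zero, starting fluorescence within 5 deviations, no agonist response on first addition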;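 further: peak minus trough fluorescence over baseline after final BAM8-22 challenge near maximal dose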
A number is an active result. This is a sample that favours compounds with a hit; in the whole collection about 3.5% have one here.

C=CCSc1nc2ccccc2c(=O)n1Cc1ccccc1 was read as MrgX1 PAM inactive, RGS4 inh inactive, MrgX1 agonist inactive, RGS4 pot inactive and MrgX1 antag inactive.
`N#CC1=C(N)SC(N)=C(C#N)C1c1cccc(O)c1` gave MrgX1 PAM inactive, RGS4 inh inactive, MrgX1 agonist 39, RGS4 pot inactive and MrgX1 antag inactive.
`COc1ccc(/C=N/Nc2cc(C)nc3c(C)cccc23)cc1` gave MrgX1 PAM inactive, RGS4 inh inactive, MrgX1 agonist inactive, RGS4 pot inactive and MrgX1 antag -4.6.
Screening CCOc1ccccc1CNC(=O)CCC(=O)N1Cc2ccccc2Oc2ncccc21 returned MrgX1 PAM inactive, RGS4 inh inactive, MrgX1 agonist inactive, RGS4 pot inactive and MrgX1 antag inactive.
Screening O=c1[nH]cnc2sc3c(c12)CCC3 returned MrgX1 PAM inactive, RGS4 inh inactive, MrgX1 agonist inactive, RGS4 pot inactive and MrgX1 antag inactive.
`OC(CN1CCN(c2ccccn2)CC1)Cn1c2ccc(Cl)cc2c2cc(Cl)ccc21` (configuration not stated) gave MrgX1 PAM inactive, RGS4 inh inactive, MrgX1 agonist inactive, RGS4 pot inactive and MrgX1 antag inactive.
`CCc1ccc(OCC(=O)NNC(=O)Cc2c(F)cccc2Cl)cc1` gave MrgX1 PAM inactive, RGS4 inh inactive, MrgX1 agonist inactive, RGS4 pot inactive and MrgX1 antag -6.9.
`CC(=O)NC1C(Oc2cccc(C)c2)OC2COC(c3ccco3)OC2C1O` (configuration not stated) gave MrgX1 PAM inactive, RGS4 inh inactive, MrgX1 agonist inactive, RGS4 pot -7.3 and MrgX1 antag inactive.
For OCCn1ccc(-c2ccccc2OCc2ccc(F)cc2)n1 the results were MrgX1 PAM inactive, RGS4 inh inactive, MrgX1 agonist inactive, RGS4 pot inactive and MrgX1 antag inactive.
Cc1ccc(S(=O)(=O)Nn2c(O)c(C=C3N=c4ccccc4=N3)sc2=S)cc1 was read as MrgX1 PAM inactive, RGS4 inh inactive, MrgX1 agonist inactive, RGS4 pot inactive and MrgX1 antag -5.3.
Screening Cc1c(Br)c([N+](=O)[O-])nn1CCCC(=O)N1CCN(c2ccccc2)CC1 returned MrgX1 PAM inactive, RGS4 inh inactive, MrgX1 agonist inactive, RGS4 pot inactive and MrgX1 antag inactive.
Screening COc1ccc(N=CC2=C(O)CC(C)(C)CC2=O)cc1 returned MrgX1 PAM inactive, RGS4 inh inactive, MrgX1 agonist inactive, RGS4 pot inactive and MrgX1 antag -6.5.
COCCNC(=O)c1ccc(CN2CCC(Cc3ccccc3)CC2)cc1 was read as MrgX1 PAM inactive, RGS4 inh inactive, MrgX1 agonist inactive, RGS4 pot inactive and MrgX1 antag inactive.
For Cc1nn(-c2ccc(Cl)cc2)c(Cl)c1/C=N/NC(=O)c1ccc(NS(=O)(=O)c2cccs2)cc1 the results were MrgX1 PAM 13, RGS4 inh inactive, MrgX1 agonist inactive, RGS4 pot inactive and MrgX1 antag inactive.
`Cn1nnnc1SCC(=O)NC(=O)c1cccc([N+](=O)[O-])c1` gave MrgX1 PAM inactive, RGS4 inh inactive, MrgX1 agonist inactive, RGS4 pot inactive and MrgX1 antag inactive.
CCN(CC)CCn1c(=S)[nH]c2cc(C(=O)N3CC(C)CC(C)C3)ccc2c1=O (configuration not stated) was read as MrgX1 PAM inactive, RGS4 inh inactive, MrgX1 agonist inactive, RGS4 pot inactive and MrgX1 antag inactive.
`CC(NCC(=O)Nc1cc(S(=O)(=O)N2CCOCC2)ccc1Cl)c1ccc(Cl)cc1Cl` (configuration not stated) gave MrgX1 PAM inactive, RGS4 inh inactive, MrgX1 agonist inactive, RGS4 pot inactive and MrgX1 antag -7.33.
Screening Cc1c(Cl)c([N+](=O)[O-])nn1CCCC(=O)N1CCN(c2ccccc2)CC1 returned MrgX1 PAM inactive, RGS4 inh inactive, MrgX1 agonist inactive, RGS4 pot inactive and MrgX1 antag -5.3.
For O=Cc1ccc(OC(=O)CCCCC(=O)Oc2ccc(C=O)cc2)cc1 the results were MrgX1 PAM inactive, RGS4 inh inactive, MrgX1 agonist inactive, RGS4 pot inactive and MrgX1 antag inactive.
`CCC(=O)N1CCN(c2ccc(NC(=O)c3ccco3)cc2Cl)CC1` gave RGS4 inh inactive and RGS4 pot inactive.
